ChEMBL document CHEMBL3860041, “Synthesis, biological evaluation and molecular modeling study of some new methoxylated 2-benzylthio-quinazoline-4(3H)-ones as nonclassical antifolates” (Bioorg Med Chem Lett, 2016)
In brackets after ≈: the same amount, converted by molar mass.

Columns and labels:
[1] = Growth inhibition of human MDA-MB-435 cells at 10 uM after 48 hrs by SRB assay relative to control; type: functional; conditions: MDA-MB-435, 48 h, read-out: GI
Outline: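 NCI 60-cell-line panel, nine tumor subpanels; compounds tested at a single dose of 10 μM in the primary screen.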

Staphylococcus aureus [2] = assay: Antimicrobial activity against Staphylococcus aureus IFO 3060 at 200 ug/disc measured after 24 hrs by agar disc-diffusion method; type: functional; conditions: IFO 3060, 24 h, read-out: DIZ
Candida albicans = assay: Antimicrobial activity against Candida albicans IFO 0583 at 200 ug/disc measured after 48 hrs by agar disc-diffusion method; type: functional; conditions: IFO 0583, 48 h, read-out: DIZ
Bacillus subtilis [3] = assay: Antimicrobial activity against Bacillus subtilis IFO 3007 at 200 ug/disc measured after 24 hrs by agar disc-diffusion method; type: functional; conditions: IFO 3007, 24 h, read-out: DIZ
Escherichia coli [4] = assay: Antimicrobial activity against Escherichia coli IFO 3301 at 200 ug/disc measured after 24 hrs by agar disc-diffusion method; type: functional; conditions: IFO 3301, 24 h, read-out: DIZ
Pseudomonas aeruginosa = assay: Antimicrobial activity against Pseudomonas aeruginosa IFO 3448 at 200 ug/disc measured after 24 hrs by agar disc-diffusion method; type: functional; conditions: IFO 3448, 24 h, read-out: DIZ
Bacillus subtilis [5] = assay: Antimicrobial activity against Bacillus subtilis IFO 3007 measured after 24 hrs by microdilution method; type: functional; conditions: IFO 3007, 24 h
Staphylococcus aureus [6] = assay: Antimicrobial activity against Staphylococcus aureus IFO 3060 measured after 24 hrs by microdilution method; type: functional; conditions: IFO 3060, 24 h
Escherichia coli [7] = assay: microbe, parasite or virus in culture; conditions: IFO 3301, 24 h

Row | SMILES | inhibition of growth at 10 µM [1] | zone of inhibition at 200 µg/disc (Staphylococcus aureus [2]) | zone of inhibition at 200 µg/disc (Candida albicans) | zone of inhibition at 200 µg/disc (Bacillus subtilis [3]) | zone of inhibition at 200 µg/disc (Escherichia coli [4]) | zone of inhibition at 200 µg/disc (Pseudomonas aeruginosa) | MIC (Bacillus subtilis [5]) | MIC (Staphylococcus aureus [6]) | MIC (Escherichia coli [7])
1 | COc1cc(CSc2nc3ccc(Cl)cc3c(=O)n2Cc2ccccc2)cc(OC)c1OC | 98.2% | – | – | – | – | – | – | – | –
2 | COc1cc(CSc2nc3ccc(Cl)cc3c(=O)n2-c2ccccc2)cc(OC)c1OC | 75.6% | 17 mm | 8 mm | 20 mm | 16 mm | 8 mm | 4 µg/mL (≈ 8.53 µM) | 8 µg/mL (≈ 17.1 µM) | 8 µg/mL (≈ 17.1 µM)
3 | COc1ccc(-n2c(SCc3cc(OC)c(OC)c(OC)c3)nc3ccc(Cl)cc3c2=O)cc1 | 12.4% | – | – | – | – | – | – | – | –
4 | COc1cc2nc(SCc3cc(OC)c(OC)c(OC)c3)n(Cc3ccccc3)c(=O)c2cc1OC | – | 20 mm | 8 mm | 22 mm | 16 mm | 8 mm | 4 µg/mL (≈ 7.86 µM) | 4 µg/mL (≈ 7.86 µM) | 8 µg/mL (≈ 15.7 µM)
5 | COc1ccc(CSc2nc3cc(OC)c(OC)cc3c(=O)n2-c2ccc(OC)cc2OC)cc1 | 38% | – | – | – | – | – | – | – | –
6 | COc1cc2nc(SCc3cc(OC)c(OC)c(OC)c3)n(-c3ccccc3OC)c(=O)c2cc1OC | 100% | – | – | – | – | – | – | – | –
